Compounds with a hit are over-represented: about 2.9% of the library has one in this group of screens.
Hsp90 block = displaces geldanamycin probe from tumor Hsp90; AID 429; NCI-N417 lysate Hsp90, Cy3B-geldanamycin FP displacement; 64,000 compounds, 0.35% hits; P07900; inhibition, % at 30 µM;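 active = inhibition above 50%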;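 also: 0% = tracer plus lysate wells and 100% = tracer alone without lysate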
DUSP1 inh = inhibitors of human MKP-1 phosphatase; P28562; recombinant MKP-1, OMFP hydrolysis fluorescence; inhibition, %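 (compounds tested at a single concentration somewhere between 10 and 100 µM)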; 65,000 compounds, 0.15% hits; AID 374;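 active = inhibition above about 50%, limit read from the data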;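 also: 0% = DMSO max control wells and 100% = wells with enzyme stopped by NaOH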
Target sequence (P28562 whole entry, looked up): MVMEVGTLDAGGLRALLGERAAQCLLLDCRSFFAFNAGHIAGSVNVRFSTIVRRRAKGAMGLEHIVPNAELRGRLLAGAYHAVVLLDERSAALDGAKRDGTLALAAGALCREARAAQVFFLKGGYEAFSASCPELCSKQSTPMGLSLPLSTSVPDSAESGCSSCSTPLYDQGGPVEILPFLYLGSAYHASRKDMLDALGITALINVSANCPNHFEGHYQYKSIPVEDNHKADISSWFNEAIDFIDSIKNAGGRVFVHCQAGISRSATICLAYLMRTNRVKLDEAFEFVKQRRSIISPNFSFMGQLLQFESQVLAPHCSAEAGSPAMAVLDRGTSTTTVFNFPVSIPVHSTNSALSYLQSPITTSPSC
Cdc25B block = inhibitors of human Cdc25B phosphatase. P30305. AID 368. 65,000 compounds, 0.1% hits. inhibition, %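 (compounds tested at 10 µM final in the well)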. recombinant Cdc25B, OMFP fluorescence Ex485/Em525; in the data active = inhibition above about 50%
Ecoli tolC = E. coli tolC mutant growth inhibition | 65,000 compounds, 2.2% hits | AID 573 | E. coli BW25113 tolC mutant growth, OD615 | growth inhibition, % at 10 µM (by protocol);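 active = growth inhibition at or above a cutoff equal to the mean over every tested compound plus 3 SD, cut at about 60% in these data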;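 also: growth measured after 20 h incubation at 37 °C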
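signal = optical density read at 615 nm | test system = E. coli ΔtolC::kan strain BW25113 | timing = 20 h compound exposure of bacteria at 37 °C | buffer or medium = LB medium plus 50 µg/mL kanamycin | compound dosing = 10 µM final, single dose | evaluation = % inhibition of E. coli growth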
BAP1 inh = inhibitors of human BAP1 deubiquitinase. Q92560. recombinant BAP1, Ub-AMC hydrolysis fluorescence kinetic; hits give low values. calls only at 20 µM. 72,000 compounds, 0.48% hits;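 active = activity remaining at or below 50% of control, provided the compound also passes the data quality filters; inactive = the rest, including low values that fail the filters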;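 also: 100% = DMSO wells rate and 0% = substrate alone blank rate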
E coli RNAP = blocks E. coli RNA polymerase transcription | P0A8V2 | fluorescence transcription assay | inhibition, %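 (tested at 10 µM)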 | 62,000 compounds, 0.2% hits; in the data active = inhibition above about 20%;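 also: 0% = enzyme without compound and 100% = no enzyme blank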
Starred values were filed as active, the others as inactive; i = inactive; nt = no result shown.

SMILES | Hsp90 block | DUSP1 inh | Cdc25B block | Ecoli tolC | BAP1 inh | E coli RNAP
CCCSc1oc(-c2ccco2)nc1S(=O)(=O)c1ccccc1 | -11.0 | 4.1 | -12.3 | 83.8* | i | 5.0
O=S(=O)(c1ccccc1)c1nc(-c2ccco2)oc1N1CCCCCC1 | -0.4 | -0.5 | -8.5 | 81.9* | i | 1.0
CCOC(=O)C(C)Sc1nc2c(c(=O)[nH]c(=O)n2C)n1C (stereo not drawn) | nt | nt | nt | nt | i | nt
O=C(COn1nnc2ccc(C(F)(F)F)cc21)Nc1nnc(-c2ccccc2)o1 | 1.0 | 23.9 | -3.6 | 100.0* | i | 6.7
CCCOc1ccc(-c2[nH]ncc2Oc2ccccc2)c(O)c1 | nt | nt | nt | nt | i | nt
CCc1nc(N2CCC(C)CC2)c2oc3ccccc3c2n1 | -2.5 | 1.7 | -1.4 | 100.0* | i | 7.5
O=C1c2[nH]nc(-c3ccccc3O)c2C(c2ccccc2F)N1Cc1ccco1 (stereo not drawn) | -1.9 | 8.4 | 3.9 | 100.0* | i | 1.4
CC1=C(C(=O)OC2CCCCCCC2)C(c2cccc(O)c2)NC(=O)N1 (stereo not drawn) | -1.9 | 7.8 | -13.7 | 65.0* | i | -4.6
COc1ccc(Cl)cc1N1CCN(CCNC(=O)Nc2ccccc2C)CC1 | -10.1 | -9.7 | -5.1 | 62.8* | i | -1.4
O=C(Nc1ccccc1)C1=C(O)CC(c2ccco2)CC1=Nc1ccccc1 (stereo not drawn) | 0.8 | -3.8 | -9.7 | 11.9 | i | 3.5
Cc1cccn2c(=O)c3cc(C(=O)NCc4ccco4)c(=N)n(C(C)C)c3nc12 | -2.5 | 0.9 | -9.5 | 0.2 | nt | -20.2
O=C(Nc1ccn(Cc2ccc(Cl)cc2)n1)c1ccc2c(c1)OCO2 | -7.6 | 9.3 | 0.2 | 62.7* | i | nt
CC(C)c1ccc(Nc2nc(NCc3ccco3)nc(N3CCOCC3)n2)cc1 | -5.2 | 0.6 | 0.7 | 66.0* | i | 9.4
Cc1nc(/N=C(\N)NC(=O)Cc2ccccc2)nc2ccccc12 | nt | nt | nt | nt | i | nt
CCc1ccc(OCC(=O)Nc2ccc3oc(-c4ccncc4)nc3c2)cc1 | nt | nt | nt | nt | i | nt
O=C(c1noc2c1CCc1ccccc1-2)N1CCOCC1 | -0.6 | 2.9 | 3.8 | -23.5 | i | -3.7
CC1Oc2ccccc2N(Cc2ccccc2Cl)C1=O (stereo not drawn) | -4.5 | -0.3 | -3.0 | 60.8* | i | -1.9
c1csc(-c2nc3nc4ccccc4nc3n2Cc2ccc3c(c2)OCO3)c1 | -2.4 | 4.6 | 5.9 | 65.7* | i | 6.1
O=C(c1cccc(F)c1)N1CCN(C(=O)c2cc(-c3ccc(Cl)cc3Cl)on2)CC1 | 6.1 | 8.8 | 1.5 | 64.2* | i | 0.2
O=C(c1noc2c1CCc1ccccc1-2)N1CCc2ccccc2C1 | -4.0 | -13.7 | -9.8 | 86.6* | i | 2.6
O=C(CCCNS(=O)(=O)c1cccc2nsnc12)NCc1ccc(F)cc1 | -0.6 | 1.0 | -3.9 | -18.2 | i | 28.3*
CCOc1ccc(-c2[nH]ncc2Oc2ccccc2OC)c(O)c1 | 2.5 | 12.8 | -5.6 | 94.4* | i | 3.8
O=C(CSc1nnnn1C1CCCCC1)Nc1cccc(NC(=O)c2ccco2)c1 | -1.3 | -4.2 | -9.3 | 73.2* | i | 3.2
Cn1c(=O)c2c(nc(NCc3ccccc3)n2Cc2ccccc2Br)n(C)c1=O | nt | nt | nt | nt | i | nt
Cc1cccc(-n2ncc3c(N4CC(C)CC(C)C4)ncnc32)c1 (stereo not drawn) | -2.3 | -4.7 | -2.5 | 63.5* | i | 1.2
SMILES | Hsp90 block | DUSP1 inh | Cdc25B block | Ecoli tolC | BAP1 inh | E coli RNAP
Cc1[nH]c2ccc(Br)cc2c(=O)c1CN1CCCCC1 | 2.1 | 28.7 | 4.8 | 0.7 | i | 6.9
O=C1CN(C(=O)c2ccc(Br)o2)C(c2ccc(F)cc2)c2cc(Cl)ccc2N1 (stereo not drawn) | 0.1 | -12.5 | 3.4 | 26.5 | i | 7.8
O=C(Nc1nc(-c2ccccn2)cs1)C1COc2ccccc2O1 (stereo not drawn) | -2.3 | 6.4 | -9.8 | 100.0* | i | 11.4
CCc1cc2c(=O)n(Cc3ccco3)c(SCc3c(C)noc3C)nc2s1 | -8.0 | 7.2 | -18.9 | 64.7* | i | 1.8
CC(C)c1ccc(NC(=O)C(C(C)C)N2C(=O)c3ccccc3C2=O)cc1 (stereo not drawn) | nt | nt | nt | nt | i | nt
COc1ccc(N2CCN(C(=O)CCCn3c(=S)[nH]c4cc5c(cc4c3=O)OCO5)CC2)cc1 | -2.4 | 5.7 | -8.4 | -7.3 | i | 2.5
CCOC(=O)C1(N(CC)CC)Sc2cc(C)ccc2NC1=O (stereo not drawn) | -2.3 | 7.2 | -9.9 | 72.3* | i | 4.7
O=C(NC12CC3CC(CC(C3)C1)C2)c1ccccc1Nc1cccc(C(F)(F)F)c1 | nt | nt | nt | nt | i | nt
COc1cc2c(cc1NC(=O)c1ccc(Br)o1)oc1ccccc12 | nt | nt | nt | nt | i | nt
Oc1c(CN2CCCCC2)cc(Br)c2cccnc12 | 2.0 | -13.8 | -10.3 | 100.0* | i | -0.2
CC(=O)Oc1ccc(-c2nc3ccc(C)cc3s2)cc1 | nt | nt | nt | nt | i | nt
CCc1cc2c(=O)n(Cc3ccco3)c(SCC(=O)N3CCCc4ccccc43)nc2s1 | -4.9 | 27.0 | -5.9 | 14.2 | nt | 2.6
N#CC1=C(N)NC(SCc2ccccc2)=C(C#N)C12CCCCC2 | -6.5 | 6.8 | -11.0 | 61.7* | i | 6.0
CC(C)c1nc(N2CCOCC2)c(C#N)c2c1CCCC2 | -0.5 | -6.0 | -1.7 | 64.9* | i | 5.6
COc1cccc(-c2nc(-c3ccccc3)no2)c1 | -5.0 | -0.3 | 2.3 | 98.9* | i | 3.9
O=c1c2ccccc2nc(SCc2cn3ccsc3n2)n1-c1ccccc1F | -3.3 | 8.3 | 1.7 | 65.2* | i | 2.6
COc1nc(-c2ccccc2)ccc1-c1noc(-c2cccs2)n1 | -4.4 | 7.7 | 6.5 | -16.5 | nt | nt
c1ccc(N2CCN(c3ncnc4sc5c(c34)CCC5)CC2)cc1 | 0.7 | 0.0 | -3.0 | 4.7 | i | 8.7
COc1cc([N+](=O)[O-])cc(C=Nc2cc(-c3nc4cc(C)ccc4o3)ccc2Br)c1O | nt | nt | nt | nt | i | nt
Cc1ccccc1NC1=NS(=O)(=O)c2cc([N+](=O)[O-])ccc21 | nt | nt | nt | nt | i | nt
CN(c1ccc(O)cc1)c1nc(-c2ccccc2)cs1 | 2.0 | 27.3 | -12.4 | 97.6* | i | 14.6
COc1ccc(CCN2C(=O)c3[nH]nc(-c4ccccc4O)c3C2c2ccccc2)cc1OC (stereo not drawn) | -1.9 | -4.9 | 2.8 | -7.2 | i | 8.6
CN(C)S(=O)(=O)c1cc(S(=O)(=O)N(C)C)c2cccc3c2c1NC3=O | nt | nt | nt | nt | i | nt
COc1ccc(-c2nnc(SCC(=O)c3ccc(C)o3)o2)cc1 | -5.7 | 2.4 | 4.0 | 14.7 | i | nt
CCOC(=O)c1c(-c2ccccc2)oc2ccc(Oc3c([N+](=O)[O-])ncn3C)cc12 | nt | nt | nt | nt | i | nt
CC(C)(C)OC(=O)N1CCC[C@H]1c1nnc(SCc2ccc(Cl)cc2Cl)o1 | 0.6 | 29.6 | -0.9 | 88.7* | i | 7.9

Source: PubChem
